ChEMBL document CHEMBL5247575 (J Med Chem, 2018)

Legend:
Bacteria [1] = experiment: Inhibition of bacteria ADC-7 assessed as Koff rate using nitrocefin as substrate incubated for 30 mins
Bacteria [2] = experiment: Inhibition of bacteria ADC-7 assessed as half life using nitrocefin as substrate
Escherichia coli [3] = experiment: Synergistic antibacterial activity against Escherichia coli DH10B assessed as cefepime MIC at 4 ug/ml by broth microdilution method; format: functional; details: dose 4 µg/ml
Klebsiella pneumoniae [4] = experiment: Synergistic antibacterial activity against Klebsiella pneumoniae 776/1742 producing KPC-2 assessed as cefepime MIC at 4 ug/ml by broth microdilution method; format: functional; details: dose 4 µg/ml
Klebsiella pneumoniae [5] = experiment: Synergistic antibacterial activity against Klebsiella pneumoniae 935/1884 producing KPC-3 assessed as cefepime MIC at 4 ug/ml by broth microdilution method; format: functional; details: dose 4 µg/ml
Klebsiella pneumoniae [6] = experiment: Synergistic antibacterial activity against Klebsiella pneumoniae 977/1916 producing KPC-3 assessed as cefepime MIC at 4 ug/ml by broth microdilution method; format: functional; details: dose 4 µg/ml
Klebsiella pneumoniae [7] = experiment: Synergistic antibacterial activity against Klebsiella pneumoniae 1108/1989 producing KPC-3 assessed as cefepime MIC at 4 ug/ml by broth microdilution method; format: functional; details: dose 4 µg/ml
Procedure, shortened: (§1)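 Broth microdilution per CLSI guidelines, using custom frozen panels. […] Each partner drug was also tested alone. MICs were run in triplicate and the modal value is reported.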

Klebsiella pneumoniae [8] = experiment: Synergistic antibacterial activity against Klebsiella pneumoniae CAV 1543 producing OXA-48 assessed as cefepime MIC at 4 ug/ml by broth microdilution method; format: functional; details: dose 4 µg/ml
Klebsiella pneumoniae [9] = experiment: Synergistic antibacterial activity against Klebsiella pneumoniae jefferson 1773 producing OXA-181 assessed as cefepime MIC at 4 ug/ml by broth microdilution method; format: functional; details: dose 4 µg/ml
Acinetobacter baumannii [10] = experiment: Synergistic antibacterial activity against Acinetobacter baumannii PR319 producing OXA-23/24/40 assessed as cefepime MIC at 4 ug/ml by broth microdilution method; format: functional; details: dose 4 µg/ml
Acinetobacter baumannii [11] = experiment: Synergistic antibacterial activity against Acinetobacter baumannii PR448 producing OXA-23 assessed as cefepime MIC at 4 ug/ml by broth microdilution method; format: functional; details: dose 4 µg/ml
Escherichia coli [12] = experiment: Synergistic antibacterial activity against Escherichia coli DH10B assessed as cefepime MIC at 8 ug/ml by broth microdilution method; format: functional; details: dose 8 µg/ml
Escherichia coli [13] = experiment: Synergistic antibacterial activity against Escherichia coli DH10B transfected with pBR322-catI-KPC-2 assessed as cefepime MIC at 8 ug/ml by broth microdilution method; format: functional; details: dose 8 µg/ml; procedure, shortened: as §1
Escherichia coli [14] = experiment: Synergistic antibacterial activity against Escherichia coli DH10B transfected with pBC SK (-) PDC-3 assessed as cefepime MIC at 8 ug/ml by broth microdilution method; format: functional; details: dose 8 µg/ml; procedure, shortened: as §1
Acinetobacter baumannii [15] = experiment: Synergistic antibacterial activity against ADC deleted Acinetobacter baumannii transfected with pWH1266 OXA-23 assessed as cefepime MIC at 8 ug/ml by broth microdilution method; format: functional; details: dose 8 µg/ml
Klebsiella pneumoniae [16] = experiment: Synergistic antibacterial activity against Klebsiella pneumoniae 660/1568 producing KPC-3 assessed as cefepime MIC at 8 ug/ml by broth microdilution method; format: functional; details: dose 8 µg/ml; procedure, shortened: as §1
Klebsiella pneumoniae [17] = experiment: Synergistic antibacterial activity against Klebsiella pneumoniae 901/1860 producing KPC-3 assessed as cefepime MIC at 8 ug/ml by broth microdilution method; format: functional; details: dose 8 µg/ml
Klebsiella pneumoniae [18] = experiment: Synergistic antibacterial activity against Klebsiella pneumoniae 935/1884 producing KPC-3 assessed as cefepime MIC at 8 ug/ml by broth microdilution method; format: functional; details: dose 8 µg/ml
Klebsiella pneumoniae [19] = experiment: Synergistic antibacterial activity against Klebsiella pneumoniae 1398/2291 producing KPC-3 assessed as cefepime MIC at 8 ug/ml by broth microdilution method; format: functional; details: dose 8 µg/ml; procedure, shortened: as §1
Klebsiella pneumoniae [20] = experiment: Synergistic antibacterial activity against Klebsiella pneumoniae CAV 1636 producing OXA-181 assessed as cefepime MIC at 8 ug/ml by broth microdilution method; format: functional; details: dose 8 µg/ml
Klebsiella pneumoniae [21] = experiment: Synergistic antibacterial activity against Klebsiella pneumoniae jefferson 1773 producing OXA-181 assessed as cefepime MIC at 8 ug/ml by broth microdilution method; format: functional; details: dose 8 µg/ml
Escherichia coli [22] = experiment: Synergistic antibacterial activity against Escherichia coli DH10B transfected with pBR322-catI-KPC-2 assessed as meropenem MIC at 4 ug/ml by broth microdilution method; format: functional; details: dose 4 µg/ml; procedure, shortened: as §1
Acinetobacter baumannii [23] = experiment: Synergistic antibacterial activity against ADC deleted Acinetobacter baumannii assessed as meropenem MIC at 4 ug/ml by broth microdilution method; format: functional; details: dose 4 µg/ml
Klebsiella pneumoniae [24] = experiment: Synergistic antibacterial activity against Klebsiella pneumoniae 776/1742 producing KPC-2 assessed as meropenem MIC at 4 ug/ml by broth microdilution method; format: functional; details: dose 4 µg/ml
Klebsiella pneumoniae [25] = experiment: Synergistic antibacterial activity against Klebsiella pneumoniae 935/1884 producing KPC-3 assessed as meropenem MIC at 4 ug/ml by broth microdilution method; format: functional; details: dose 4 µg/ml
Klebsiella pneumoniae [26] = experiment: Synergistic antibacterial activity against Klebsiella pneumoniae 977/1916 producing KPC-3 assessed as meropenem MIC at 4 ug/ml by broth microdilution method; format: functional; details: dose 4 µg/ml
Klebsiella pneumoniae [27] = experiment: Synergistic antibacterial activity against Klebsiella pneumoniae 1354/2241 producing KPC-3 assessed as meropenem MIC at 4 ug/ml by broth microdilution method; format: functional; details: dose 4 µg/ml; procedure, shortened: as §1
Pseudomonas aeruginosa [28] = experiment: Synergistic antibacterial activity against Pseudomonas aeruginosa CL232 assessed as meropenem MIC at 4 ug/ml by broth microdilution method; format: functional; details: dose 4 µg/ml
Acinetobacter baumannii [29] = experiment: Synergistic antibacterial activity against Acinetobacter baumannii PR319 producing OXA-23/24/40 assessed as meropenem MIC at 4 ug/ml by broth microdilution method; format: functional; details: dose 4 µg/ml
Acinetobacter baumannii [30] = experiment: Synergistic antibacterial activity against Acinetobacter baumannii PR381 producing OXA-24/40 assessed as meropenem MIC at 4 ug/ml by broth microdilution method; format: functional; details: dose 4 µg/ml
Escherichia coli [31] = experiment: Synergistic antibacterial activity against Escherichia coli DH10B assessed as meropenem MIC at 8 ug/ml by broth microdilution method; format: functional; details: dose 8 µg/ml
Acinetobacter baumannii [32] = experiment: Synergistic antibacterial activity against ADC deleted Acinetobacter baumannii assessed as meropenem MIC at 8 ug/ml by broth microdilution method; format: functional; details: dose 8 µg/ml
Klebsiella pneumoniae [33] = experiment: Synergistic antibacterial activity against Klebsiella pneumoniae 660/1568 producing KPC-3 assessed as meropenem MIC at 8 ug/ml by broth microdilution method; format: functional; details: dose 8 µg/ml; procedure, shortened: as §1
Klebsiella pneumoniae [34] = experiment: Synergistic antibacterial activity against Klebsiella pneumoniae 1398/2291 producing KPC-3 assessed as meropenem MIC at 8 ug/ml by broth microdilution method; format: functional; details: dose 8 µg/ml; procedure, shortened: as §1
Pseudomonas aeruginosa [35] = experiment: Synergistic antibacterial activity against Pseudomonas aeruginosa 776 assessed as meropenem MIC at 8 ug/ml by broth microdilution method; format: functional; details: dose 8 µg/ml
Acinetobacter baumannii [36] = experiment: Synergistic antibacterial activity against Acinetobacter baumannii PR319 producing OXA-23/24/40 assessed as meropenem MIC at 8 ug/ml by broth microdilution method; format: functional; details: dose 8 µg/ml
Acinetobacter baumannii [37] = experiment: Synergistic antibacterial activity against Acinetobacter baumannii PR381 producing OXA-24/40 assessed as meropenem MIC at 8 ug/ml by broth microdilution method; format: functional; details: dose 8 µg/ml
Escherichia coli [38] = experiment: Antibacterial activity against Escherichia coli DH10B transfected with pBC SK (-) KPC-3 by broth microdilution method; format: functional
Klebsiella pneumoniae [39] = experiment: Antibacterial activity against Klebsiella pneumoniae jefferson 1775 producing OXA-48 by broth microdilution method; format: functional
Pseudomonas aeruginosa [40] = experiment: Antibacterial activity against Pseudomonas aeruginosa CL232 by broth microdilution method; format: functional
Acinetobacter baumannii [41] = experiment: Antibacterial activity against ADC deleted Acinetobacter baumannii by broth microdilution method; format: functional

| SMILES | K (Bacteria [1]) | T1/2 (Bacteria [2]) [min] | MIC (Escherichia coli [3]) [µg/mL] | MIC (Klebsiella pneumoniae [4]) [µg/mL] | MIC (Klebsiella pneumoniae [5]) [µg/mL] | MIC (Klebsiella pneumoniae [6]) [µg/mL] | MIC (Klebsiella pneumoniae [7]) [µg/mL] | MIC (Klebsiella pneumoniae [8]) [µg/mL] | MIC (Klebsiella pneumoniae [9]) [µg/mL] | MIC (Acinetobacter baumannii [10]) [µg/mL] | MIC (Acinetobacter baumannii [11]) [µg/mL] | MIC (Escherichia coli [22]) [µg/mL] | MIC (Acinetobacter baumannii [23]) [µg/mL] | MIC (Klebsiella pneumoniae [24]) [µg/mL] | MIC (Klebsiella pneumoniae [25]) [µg/mL] | MIC (Klebsiella pneumoniae [26]) [µg/mL] | MIC (Klebsiella pneumoniae [27]) [µg/mL] | MIC (Pseudomonas aeruginosa [28]) [µg/mL] | MIC (Acinetobacter baumannii [29]) [µg/mL] | MIC (Acinetobacter baumannii [30]) [µg/mL] | also measured |
| --- | --- | --- | --- | --- | --- | --- | --- | --- | --- | --- | --- | --- | --- | --- | --- | --- | --- | --- | --- | --- | --- |
| O=C(NNC(=O)[C@@H]1CC[C@@H]2CN1C(=O)N2OS(=O)(=O)O)[C@@H]1CCCNC1 [ZIDEBACTAM] | 1.1 10^-3/s | 11 | ≤ 0.12 | ≤ 0.12 | ≤ 0.12 | ≤ 0.12 | ≤ 0.12 | ≤ 0.12 | ≤ 0.12 | > 16 | 4 | ≤ 0.12 | ≤ 0.12 | ≤ 0.12 | ≤ 0.12 | ≤ 0.12 | ≤ 0.12 | > 16 | > 16 | > 16 | MIC (Escherichia coli [12]): ≤ 0.12 µg/mL; MIC (Escherichia coli [13]): ≤ 0.12 µg/mL; MIC (Escherichia coli [14]): ≤ 0.12 µg/mL; MIC (Acinetobacter baumannii [15]): 16 µg/mL; MIC (Klebsiella pneumoniae [16]): ≤ 0.12 µg/mL; MIC (Klebsiella pneumoniae [17]): ≤ 0.12 µg/mL; MIC (Klebsiella pneumoniae [18]): ≤ 0.12 µg/mL; MIC (Klebsiella pneumoniae [19]): ≤ 0.12 µg/mL; MIC (Klebsiella pneumoniae [20]): ≤ 0.12 µg/mL; MIC (Klebsiella pneumoniae [21]): ≤ 0.12 µg/mL; MIC (Escherichia coli [31]): ≤ 0.12 µg/mL; MIC (Acinetobacter baumannii [32]): ≤ 0.12 µg/mL; MIC (Klebsiella pneumoniae [33]): ≤ 0.12 µg/mL; MIC (Klebsiella pneumoniae [34]): ≤ 0.12 µg/mL; MIC (Pseudomonas aeruginosa [35]): 16 µg/mL; MIC (Acinetobacter baumannii [36]): > 16 µg/mL; MIC (Acinetobacter baumannii [37]): > 16 µg/mL |
| O.O=C(NC1CCNCC1)[C@@H]1CC[C@@H]2CN1C(=O)N2OS(=O)(=O)O [RELEBACTAM] | 3 10^-4/s | 39 | ≤ 0.12 | 1 | ≤ 0.12 | 0.25 | 0.5 | 2 | 4 | > 16 | 16 | ≤ 0.12 | ≤ 0.12 | 0.5 | ≤ 0.12 | ≤ 0.12 | ≤ 0.12 | > 16 | > 16 | > 16 | MIC (Escherichia coli [38]): > 16 µg/mL; MIC (Klebsiella pneumoniae [39]): > 16 µg/mL; MIC (Pseudomonas aeruginosa [40]): > 16 µg/mL |
| N#C[C@@H]1CC[C@@H]2CN1C(=O)N2OS(=O)(=O)[O-].[Na+] | 1 10^-3/s | 12 | ≤ 0.12 | 1 | 0.25 | ≤ 0.12 | 0.25 | 0.25 | 1 | > 16 | 2 | ≤ 0.12 | ≤ 0.12 | 0.5 | ≤ 0.12 | ≤ 0.12 | ≤ 0.12 | 16 | 16 | > 16 | MIC (Escherichia coli [38]): > 16 µg/mL; MIC (Klebsiella pneumoniae [39]): > 16 µg/mL; MIC (Pseudomonas aeruginosa [40]): > 16 µg/mL; MIC (Escherichia coli [12]): ≤ 0.12 µg/mL; MIC (Escherichia coli [13]): ≤ 0.12 µg/mL; MIC (Escherichia coli [14]): ≤ 0.12 µg/mL; MIC (Acinetobacter baumannii [15]): 2 µg/mL; MIC (Klebsiella pneumoniae [16]): 0.25 µg/mL; MIC (Klebsiella pneumoniae [17]): ≤ 0.12 µg/mL; MIC (Klebsiella pneumoniae [18]): ≤ 0.12 µg/mL; MIC (Klebsiella pneumoniae [19]): 0.25 µg/mL; MIC (Klebsiella pneumoniae [20]): 0.5 µg/mL; MIC (Klebsiella pneumoniae [21]): 1 µg/mL; MIC (Escherichia coli [31]): ≤ 0.12 µg/mL; MIC (Acinetobacter baumannii [32]): ≤ 0.12 µg/mL; MIC (Klebsiella pneumoniae [33]): ≤ 0.12 µg/mL; MIC (Klebsiella pneumoniae [34]): ≤ 0.12 µg/mL; MIC (Pseudomonas aeruginosa [35]): > 16 µg/mL; MIC (Acinetobacter baumannii [36]): > 16 µg/mL; MIC (Acinetobacter baumannii [37]): > 16 µg/mL |
| NC(=O)[C@@H]1CC[C@@H]2CN1C(=O)N2OS(=O)(=O)[O-].[Na+] [AVIBACTAM SODIUM] | 3.5 10^-4/s | 33 | ≤ 0.12 | 0.5 | ≤ 0.12 | ≤ 0.12 | ≤ 0.12 | 0.25 | 1 | > 16 | 16 | ≤ 0.12 | ≤ 0.12 | ≤ 0.12 | ≤ 0.12 | ≤ 0.12 | ≤ 0.12 | > 16 | > 16 | > 16 | MIC (Escherichia coli [38]): > 16 µg/mL; MIC (Acinetobacter baumannii [41]): 16 µg/mL; MIC (Klebsiella pneumoniae [39]): > 16 µg/mL; MIC (Pseudomonas aeruginosa [40]): > 16 µg/mL |
